Experimental data: ChEMBL document CHEMBL2057112, “Enamino-oxindole HIV protease inhibitors” (Bioorg Med Chem Lett, 2012)

How the values were obtained:
[1] = Inhibition of wild type Human immunodeficiency virus protease expressed in Escherichia coli using ArgGlu(EDANS)SerGlnAsnTyrProIleValGlnLys(DABCYL)Arg as substrate preincubated with compound for 0.5 to 1 min measured by fluorometric analysis at pH 6.5
[2] = Inhibition of Human immunodeficiency virus protease M9 mutant expressed in Escherichia coli using ArgGlu(EDANS)SerGlnAsnTyrProIleValGlnLys(DABCYL)Arg as substrate preincubated with compound for 0.5 to 1 min measured by fluorometric analysis at pH 6.5
[3] = Inhibition of Human immunodeficiency virus protease M10 mutant expressed in Escherichia coli using ArgGlu(EDANS)SerGlnAsnTyrProIleValGlnLys(DABCYL)Arg as substrate preincubated with compound for 0.5 to 1 min measured by fluorometric analysis at pH 6.5
[4] = tested on: Human immunodeficiency virus 1; test: Antiviral activity against Human immunodeficiency virus 1 HXB2 expressing wild type protease infected in human MT4 cells after 5 days by MTT assay; assay type: functional, organism-based; details: Human immunodeficiency virus 1, HXB2, MT4, 120 h
[5] = tested on: Human immunodeficiency virus 1; test: Antiviral activity against Human immunodeficiency virus 1 HXB2 expressing protease M8 mutant infected in human MT4 cells after 5 days by MTT assay; assay type: functional, organism-based; details: Human immunodeficiency virus 1, HXB2, MT4, 120 h
[6] = tested on: Human immunodeficiency virus 1; test: Antiviral activity against Human immunodeficiency virus 1 HXB2 expressing protease M9 mutant infected in human MT4 cells after 5 days by MTT assay; assay type: functional, organism-based; details: Human immunodeficiency virus 1, HXB2, MT4, 120 h
[7] = tested on: Human immunodeficiency virus 1; test: Antiviral activity against Human immunodeficiency virus 1 HXB2 expressing protease M10 mutant infected in human MT4 cells after 5 days by MTT assay; assay type: functional, organism-based; details: Human immunodeficiency virus 1, HXB2, MT4, 120 h
[8] = tested on: Human immunodeficiency virus 1; test: Antiviral activity against Human immunodeficiency virus 1 HXB2 expressing protease M3 mutant infected in human MT4 cells after 5 days by MTT assay; assay type: functional, organism-based; details: Human immunodeficiency virus 1, HXB2, MT4, 120 h
How it was run: (§1)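 MT-4 cells (AIDS Research and Reference Reagent Program) exposed to 50% tissue culture infective doses (TCID₅₀) of virus with various concentrations of test compound for 5 days. MTT solution then added and absorbance measured. Mutant strains carry 10–17 resistance mutations with phenotypic resistance to marketed PIs; all include I84V except M7. IC₅₀ reported.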

[9] = tested on: Human immunodeficiency virus 1; test: Antiviral activity against Human immunodeficiency virus 1 HXB2 expressing protease M4 mutant infected in human MT4 cells after 5 days by MTT assay; assay type: functional, organism-based; details: Human immunodeficiency virus 1, HXB2, MT4, 120 h; how it was run: as §1
[10] = tested on: Human immunodeficiency virus 1; test: Antiviral activity against Human immunodeficiency virus 1 HXB2 expressing protease M5 mutant infected in human MT4 cells after 5 days by MTT assay; assay type: functional, organism-based; details: Human immunodeficiency virus 1, HXB2, MT4, 120 h; how it was run: as §1
[11] = tested on: Human immunodeficiency virus 1; test: Antiviral activity against Human immunodeficiency virus 1 HXB2 expressing protease M6 mutant infected in human MT4 cells after 5 days by MTT assay; assay type: functional, organism-based; details: Human immunodeficiency virus 1, HXB2, MT4, 120 h; how it was run: as §1
[12] = tested on: Human immunodeficiency virus 1; test: Antiviral activity against Human immunodeficiency virus 1 HXB2 expressing protease M7 mutant infected in human MT4 cells after 5 days by MTT assay; assay type: functional, organism-based; details: Human immunodeficiency virus 1, HXB2, MT4, 120 h; how it was run: as §1
[13] = Inhibition of Human immunodeficiency virus protease M8 mutant expressed in Escherichia coli using ArgGlu(EDANS)SerGlnAsnTyrProIleValGlnLys(DABCYL)Arg as substrate preincubated with compound for 0.5 to 1 min measured by fluorometric analysis at pH 6.5

Compound | Ki [1] | Ki [2] | Ki [3] | IC50 [4] | IC50 [5] | IC50 [6] | IC50 [7] | IC50 [8] | IC50 [9] | IC50 [10] | IC50 [11] | IC50 [12] | Ki [13]
CCCCNC=C1C(=O)Nc2ccc(S(=O)(=O)N(CC(C)C)C[C@@H](O)[C@H](Cc3ccccc3)NC(=O)O[C@H]3CO[C@H]4OCC[C@H]43)cc21 (mixture of isomers) | < 0.1 nM | < 0.3 nM | < 1 nM | 13 nM | 25 nM | 11 nM | 40 nM | 15 nM | 28 nM | 18 nM | 32 nM | 5 nM | –
CC(C)CN(C[C@@H](O)[C@H](Cc1ccccc1)NC(=O)O[C@H]1CO[C@H]2OCC[C@H]21)S(=O)(=O)c1ccc2c(c1)C(=CNCCC(C)(C)C)C(=O)N2 (mixture of isomers) | < 0.1 nM | < 0.3 nM | < 1 nM | 11 nM | 23 nM | – | 32 nM | 19 nM | 25 nM | 17 nM | 24 nM | 3.2 nM | –
CC(C)CNC=C1C(=O)Nc2ccc(S(=O)(=O)N(CC(C)C)C[C@@H](O)[C@H](Cc3ccccc3)NC(=O)O[C@H]3CO[C@H]4OCC[C@H]43)cc21 (mixture of isomers) | < 0.1 nM | < 0.3 nM | < 1 nM | 7.5 nM | 16 nM | 9.5 nM | 33 nM | 8 nM | 15 nM | 9 nM | 9 nM | 2.1 nM | –
CC(C)CN(C[C@@H](O)[C@H](Cc1ccccc1)NC(=O)O[C@H]1CO[C@H]2OCC[C@H]21)S(=O)(=O)c1ccc2c(c1)CCN2 | 0.12 nM | 1.5 nM | 10 nM | 3.9 nM | 107 nM | 190 nM | 1700 nM | 80 nM | 175 nM | 120 nM | 30 nM | 7.5 nM | 0.63 nM
CC(C)CN(C[C@@H](O)[C@H](Cc1ccccc1)NC(=O)O[C@H]1CO[C@H]2OCC[C@H]21)S(=O)(=O)c1ccc(N)cc1 | < 0.1 nM | < 0.3 nM | 1 nM | 3 nM | 16 nM | 25 nM | 130 nM | 11 nM | 30 nM | 22 nM | 10 nM | 3.2 nM | 0.25 nM
CC(C)CN(C[C@@H](O)[C@H](Cc1ccccc1)NC(=O)O[C@H]1CO[C@H]2OCC[C@H]21)S(=O)(=O)c1ccc2c(c1)C(=CNC1CCC1)C(=O)N2 (mixture of isomers) | < 0.1 nM | < 0.3 nM | 1.2 nM | 17 nM | 30 nM | 31 nM | 115 nM | 31 nM | 36 nM | 33 nM | 32 nM | 7 nM | –
CNC(C)=C1C(=O)Nc2ccc(S(=O)(=O)N(CC(C)C)C[C@@H](O)[C@H](Cc3ccccc3)NC(=O)O[C@H]3CO[C@H]4OCC[C@H]43)cc21 (mixture of isomers) | < 0.1 nM | < 0.3 nM | < 1 nM | 10 nM | 29 nM | 17 nM | 56 nM | 12 nM | 16 nM | 18 nM | 20 nM | 5 nM | –
CC(N)=C1C(=O)Nc2ccc(S(=O)(=O)N(CC(C)C)C[C@@H](O)[C@H](Cc3ccccc3)NC(=O)O[C@H]3CO[C@H]4OCC[C@H]43)cc21 (mixture of isomers) | < 0.1 nM | < 0.3 nM | < 1 nM | 64 nM | 70 nM | 60 nM | 60 nM | 70 nM | 70 nM | 75 nM | 65 nM | 30 nM | –
CC(C)CN(C[C@@H](O)[C@H](Cc1ccccc1)NC(=O)O[C@H]1CO[C@H]2OCC[C@H]21)S(=O)(=O)c1ccc2c(c1)C(=CNCc1ccccc1)C(=O)N2 (mixture of isomers) | < 0.1 nM | < 0.3 nM | < 1 nM | 14 nM | 35 nM | – | 30 nM | 13 nM | 20 nM | 20 nM | 18 nM | 4.1 nM | –
CC(C)CN(C[C@@H](O)[C@H](Cc1ccccc1)NC(=O)O[C@H]1CO[C@H]2OCC[C@H]21)S(=O)(=O)c1ccc2c(c1)C(=CNCC(C)(C)C)C(=O)N2 (mixture of isomers) | < 0.1 nM | < 0.3 nM | < 1 nM | 4.5 nM | 13 nM | 9.5 nM | 27 nM | 8 nM | 8.8 nM | 7 nM | 6 nM | 1.5 nM | –
COC(=O)N[C@H](C(=O)N[C@@H](Cc1ccccc1)[C@@H](O)CN(Cc1ccc(-c2ccccn2)cc1)NC(=O)[C@@H](NC(=O)OC)C(C)(C)C)C(C)(C)C [ATAZANAVIR] | < 0.1 nM | 84 nM | 171 nM | 3.5 nM | 750 nM | 2500 nM | 3300 nM | 350 nM | 600 nM | 280 nM | 430 nM | 105 nM | 2.8 nM
